Results published in ChEMBL document CHEMBL4138055, “Determination and reduction of translocator protein (TSPO) ligand rs6971 discrimination” (Medchemcomm, 2017).

Assays:
Translocator protein [1] = biological target: T1, Translocator protein (Homo sapiens, UniProt P30536); test: Displacement of [3H]PK11195 from human wild type TSPO expressed in HEK293T cell membranes after 90 mins by scintillation counting method
[2] = Selectivity ratio of IC50 for HEK293T cells expressing human TSPO A147T mutant assessed as decrease in cell viability to IC50 for HEK293T cells expressing human wild type TSPO assessed as decrease in cell viability; type: functional
HEK-293T [3] = test: Antiproliferative activity against HEK293T cells expressing human wild type TSPO after 48 hrs by BrdU incorporation assay; type: functional, cell-based
Outline: (§1)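 293T cells stably expressing human TSPO WT or A147T (lentiviral, puromycin-selected) seeded at 8.75 × 10³ cells/well on poly-L-lysine-coated plates, treated next day with vehicle or compound (1–100 μM) for 48 h. BrdU added for 4 h at 37 °C, incorporation detected by ELISA, absorbance read at 450 nm.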

HEK-293T [4] = test: Antiproliferative activity against HEK293T cells expressing human TSPO A147T mutant after 48 hrs by BrdU incorporation assay; type: functional, cell-based; outline: as §1
HEK-293T [5] = test: Cytotoxicity against HEK293T cells expressing human wild type TSPO assessed as decrease in cell viability after 48 hrs by CellTiter blue assay; type: functional, cell-based
Outline: (§2)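 Stable TSPO WT or A147T 293T cells at 8.75 × 10³ cells/well on poly-L-lysine-coated plates, exposed next day to vehicle or compound (1–100 μM) for 48 h. CellTiter Blue (resazurin to resorufin) added for 4 h at 37 °C, fluorescence read at Ex560/Em590 nm.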

Homo sapiens = species on record: Homo sapiens; test: Selectivity ratio of Ki for human TSPO A147T mutant to Ki for human wild type TSPO
Translocator protein [6] = biological target: T1, Translocator protein; test: Ratio of Ki for displacement of [3H]PK11195 from human brain TSPO isolated from low affinity binder patient to Ki for [3H]PK11195 from human brain TSPO isolated from high affinity binder patient
HEK-293T [7] = test: Cytotoxicity against HEK293T cells expressing human TSPO A147T mutant assessed as decrease in cell viability after 48 hrs by CellTiter blue assay; type: functional, cell-based; outline: as §2
[8] = Selectivity ratio of IC50 for HEK293T cells expressing human TSPO A147T mutant assessed as decrease in cell proliferation to IC50 for HEK293T cells expressing human wild type TSPO assessed as decrease in cell proliferation; type: functional

T1 sequence (P30536 whole entry): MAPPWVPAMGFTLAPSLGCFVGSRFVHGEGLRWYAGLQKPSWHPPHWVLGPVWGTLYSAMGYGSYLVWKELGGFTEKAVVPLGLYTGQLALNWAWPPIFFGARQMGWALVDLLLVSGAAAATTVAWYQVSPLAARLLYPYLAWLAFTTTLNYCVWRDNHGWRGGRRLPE

SMILES: CCN(Cc1ccccc1)C(=O)Cn1c2ccccc2c2cc(Br)ccc21
- Ki (Translocator protein [1]): 0.0543 µM

SMILES: CCN(Cc1ccccc1)C(=O)Cn1c(=O)n(C)c2cnc(-c3ccccc3)nc21
- Ratio IC50 [2]: 0.9
- IC50 (HEK-293T [3]): > 100 µM
- IC50 (HEK-293T [4]): > 100 µM
- IC50 (HEK-293T [5]): 29.5 µM
- Ki (Translocator protein [1]): 0.0064 µM
- Ratio Ki (Homo sapiens): 4.9
- Ratio Ki (Translocator protein [6]): 12.6
- IC50 (HEK-293T [7]): 26.2 µM

SMILES: CCN(CC)C(=O)Cc1c(-c2ccc(OC)cc2)nn2c(C)cc(C)nc12
- IC50 (HEK-293T [3]): > 100 µM
- IC50 (HEK-293T [4]): > 100 µM
- IC50 (HEK-293T [5]): > 100 µM
- IC50 (HEK-293T [7]): > 100 µM

SMILES: CCN(CC)C(=O)Cn1c2ccccc2c2cc(-c3ccccc3OC)ccc21
- Ki (Translocator protein [1]): 0.0254 µM
- Ratio Ki (Homo sapiens): 5.4

SMILES: CCN(Cc1ccccc1)C(=O)Cn1c2ccccc2c2ccccc21
- IC50 (HEK-293T [3]): > 100 µM
- IC50 (HEK-293T [4]): > 100 µM
- IC50 (HEK-293T [5]): > 100 µM
- Ki (Translocator protein [1]): 0.0916 µM
- Ratio Ki (Homo sapiens): 5
- IC50 (HEK-293T [7]): > 100 µM

SMILES: CCN(CC)C(=O)Cn1c2ccccc2c2cc(Br)ccc21
- Ki (Translocator protein [1]): 0.0315 µM
- Ratio Ki (Homo sapiens): 5.1

SMILES: CCC(C)N(C)C(=O)c1cc2ccccc2c(-c2ccccc2Cl)n1 (centres undefined) [PK-11195]
- IC50 (HEK-293T [3]): > 100 µM
- IC50 (HEK-293T [4]): > 100 µM
- IC50 (HEK-293T [5]): 67.4 µM
- IC50 (HEK-293T [7]): 69.2 µM

SMILES: CCN(CC)C(=O)Cn1c2ccccc2c2cc(-c3ccc(OC)cc3)ccc21
- Ki (Translocator protein [1]): 0.0289 µM
- Ratio Ki (Homo sapiens): 3.2

SMILES: CCN(CC)C(=O)Cn1c2ccccc2c2cc(-c3ccccc3)ccc21
- Ratio IC50 [2]: 1
- IC50 (HEK-293T [3]): 50.5 µM
- IC50 (HEK-293T [4]): 47.1 µM
- IC50 (HEK-293T [5]): 23.7 µM
- Ki (Translocator protein [1]): 0.0316 µM
- Ratio Ki (Homo sapiens): 5.1
- Ratio IC50 [8]: 0.9
- IC50 (HEK-293T [7]): 22.9 µM

SMILES: CCN(CC)C(=O)Cn1c2ccccc2c2ccccc21
- Ki (Translocator protein [1]): 0.0301 µM
- Ratio Ki (Homo sapiens): 5.9
